These results are taken from PubChem BioAssay.

A word on the viability: it is a read-out of living cells in per cent, often relative to untreated cells. Usually inhibition stands for the change of the read-out against control, counted positive when it falls.

Values without a mark were called inactive. Records with an inconclusive call do not appear. Calls of active or inactive are those of the source.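 Rule for the calls, unless noted: active = viability increase at or above a cutoff of the median across tested compounds plus 3 SD (cut at about 8.5% in these data, passing the limit was not always enough); inconclusive = some gains above the cutoff, reason not given; inactive = the rest.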

Assay [1] is described as follows: S. cerevisiae growth inhibition in permissive medium (OD615), pilot counter-assay for S. cerevisiae lifespan shortening project, permissive growth control (AID 705;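 active = growth inhibition above 25% in both replicates, a cutoff set 3 SD above the mean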). The note with it: OD615, 24 h, at 10 µM, stronger effect = higher value. The method, boiled down:
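System: Engineered DeaD yeast | Buffer or medium: SC raffinose/galactose permissive medium | Doses: 10 µM single dose, 0.25% DMSO | Times: 24 h exposure, 30 °C | Measured by: OD615 turbidity read | Read-out: Yeast growth inhibition indicated by reduced 24 h OD615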

Assay [2] can be described thus: S. cerevisiae growth inhibition in restrictive medium, OD615, pilot screen, restrictive growth control, yeast lifespan reduction project (AID 706;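 active = growth inhibition above a set limit, 3 SD over mean compound inhibition, in both replicates, cut at about 43% in these data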;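 note: modified DeaD lifespan yeast strain shifted to restrictive glucose medium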). The note with it: OD615, 48 h, at 10 µM, stronger effect = higher value. The essentials:
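Assay system: engineered S. cerevisiae DeaD strain; Buffer or medium: CSMM-D glucose medium; Dosing: 10 µM compound, 0.25% DMSO; Times: cell pre-growth 4 h, compound exposure 48 h, 30 °C; Detection: absorbance (optical density) measured at 615 nm.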

The nature of assay [3]: doxorubicin toxicity protection in MRP-1 cells – H69AR cells, CellTiter-Glo, duplicate, MRP-1 activator project, pilot screen (AID 807).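 Note: compound pretreatment 18-22 h then 72 h combined with doxorubicin; 0% = doxorubicin alone and 100% = vehicle without doxorubicin.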 The following applies: H69AR viability with doxorubicin, CellTiter-Glo luminescence; at 10 µM; stronger effect = higher value.
Assay [4] is described as follows: viability of HCT116 without oncogenic beta-catenin – human colon tumor cells, pilot screen (AID 823;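 active = cell viability at or below a set limit in both duplicate runs, the limit being the all-compound median minus 4 SD, cut at about 23% in these data, passing the limit was not always enough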;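 note: 0% = wells killed by 20 µM Hyamine and 100% = untreated DMSO cell wells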). The following applies: HCT116 beta-catenin knockout viability, CellTiter-Glo, 60 h; at 10 µM; stronger effect = lower value. (ATP-based viability assays read luminescence as a measure of living cells.)
Assay [5] in a line: viability of PTEN-null HCT116 cells – cell-based, HCT116 clonal line, CellTiter-Glo, pilot screen (AID 824;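 active = viability at or below 27.92% in each of two runs, the all-compound median minus 4 SD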;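 note: 0% = 20 µM Hyamine control and 100% = vehicle cell control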). The note with it: HCT116 PTEN-deleted viability, 60 h, at 10 µM, stronger effect = lower value.
Assay [6] in a line: RAM pathway blockade in budding yeast – dse1pr::URA3 reporter, 5-FOA selection, pilot screen (AID 869;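 active = inhibition over a set limit, the all-compound mean plus 3 SD, in both replicate runs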;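 note: 0% = DMSO wells with no growth and 100% = 10 µM 1-NA-PP1 with full growth; RAM network block rescues cells from 5-FOA so hits raise OD615 growth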). The following applies: S. cerevisiae dse1pr::URA3 5-FOA growth, OD615, 2 d; at 10 µM; stronger effect = higher value; strain carries analog-sensitive mutant Cbk1 kinase.
The nature of assay [7]: RAM signaling pathway blockade in yeast – S. cerevisiae, Pdr1DBD-CYC8 efflux-inhibited sensitized strain, primary screen (AID 1298;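 active = RAM network inhibition above 8.4% in each of two replicates, 3 SD over the compound average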;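 note: 0% = DMSO untreated cells without growth and 100% = 10 µM 1-NA-PP1 full growth; higher means more yeast growth rescued from 5-FOA killing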). The following applies: S. cerevisiae cbk1-as DSE1-URA3 strain, 5-FOA growth OD615, 2 d; at 50 µM; stronger effect = higher value.

For `Cc1ccc2c(c1)NC(=O)C(CC(=O)O)O2` (stereo not drawn), the growth inhibition in assay [1] was 2.33%; in assay [2], 0.555%. For the same molecule, the viability increase in assay [3] was -0.27%. The viability in assay [4] is 103%; in assay [5], 99.7%. For the same molecule, in assay [6], the inhibition was 1.48%. The RAM network inhibition in assay [7] is 4.69%.
In the case of `Cn1c(N)c(C(=O)COC(=O)Cc2ccsc2)c(=O)n(C)c1=O`, the values for the growth inhibition in assay [1] and in assay [2] were -10.1% and -0.56%, respectively. The viability increase in assay [3] is -0.79%. In addition, the figures for the viability in assay [4] and in assay [5] were 93.6% and 97.7%, respectively. Moreover, the inhibition in assay [6] is 0.31%. Besides, the RAM network inhibition in assay [7] was -0.32%.
For `CCCc1cc(C(=O)Nc2cccnc2)no1`, the growth inhibition in assay [1] was 0.43%; in assay [2], -0.16%. For the same molecule, the viability increase in assay [3] is -1.86%. Also, the viability in assay [4] was 100%; in assay [5] it was 94.9%. In addition, in assay [6], the inhibition is 0.915%. In addition, in assay [7], the RAM network inhibition is -0.87%.
Take `CC(=O)N1CCc2cc(C(=O)CN3CCN(c4cccc(Cl)c4)CC3)ccc21`: the growth inhibition in assay [1] is -11%; in assay [2], -7.26%. Moreover, the viability increase in assay [3] is 0.32%. For the same molecule, the results for the viability in assay [4] and in assay [5] were 69.3% and 76.8%, respectively. In assay [6], the inhibition is 1.65%. Besides, the RAM network inhibition in assay [7] is 3.12%.
On to `CCSc1nnc(NC(=O)CCc2ccccc2)s1`, for which the growth inhibition in assay [1] was 0.055%; in assay [2], -7.23%. Also, in assay [3], the viability increase is -1.7%. In addition, the viability in assay [4] is 88.7%; in assay [5], 95.1%. Further, in assay [6], the inhibition was 3.51%. The RAM network inhibition in assay [7] is 3.66%.
As for `CC(=O)Nc1nonc1-c1nc2ccccc2n1N(C(C)=O)C(C)=O`, the figures for the growth inhibition in assay [1] and in assay [2] were 3.74% and 8.55%, respectively. Further, the viability increase in assay [3] was -2.77%. In addition, the viability was 93.2% in assay [4] and 93.5% in assay [5]. In addition, the inhibition in assay [6] is 2.67%. The RAM network inhibition in assay [7] is 3.63%.
Turning to `C=CCN(c1ccccc1)S(=O)(=O)c1ccc2c(c1)oc(=O)n2C`, the growth inhibition in assay [1] was -15.1%; in assay [2], -18.7%. Further, the viability increase in assay [3] was -2.65%. The viability in assay [4] is 98.7%; in assay [5], 87.6%. In assay [6], the inhibition is 2.14%. Also, in assay [7], the RAM network inhibition is 3.12%.
Consider `CCCCC(=O)Nc1nc2ccc3nc(C)sc3c2s1`, for which the growth inhibition is -25.8% in assay [1] and -2.65% in assay [2]. Moreover, in assay [3], the viability increase was -0.78%. Besides, the viability in assay [4] was 81.3%; in assay [5], 87.2%. The inhibition in assay [6] was 2.27%. Besides, the RAM network inhibition in assay [7] is 0.32%.
`CC(=O)Nc1ccc(S(=O)(=O)N2CCN(c3cccc(C)c3C)CC2)cc1`: the growth inhibition was -2.38% in assay [1] and -3.89% in assay [2]. Besides, in assay [3], the viability increase was -6.76%. The results for the viability in assay [4] and in assay [5] were 35.8% and 34.5%, respectively. Also, the inhibition in assay [6] was 0.185%. Besides, the RAM network inhibition in assay [7] was 0.9%.
With `COc1ccc(S(=O)(=O)NCCSc2ccc(C)cc2)cc1OC`, the results for the growth inhibition in assay [1] and in assay [2] were 1.08% and 1.66%, respectively. Also, in assay [3], the viability increase is -2.26%. Further, the viability in assay [4] was 85.8%; in assay [5], 86.1%. The inhibition in assay [6] is 1.18%. Also, the RAM network inhibition in assay [7] was 2.65%.
Turning to `CC(=O)c1ccc(N2CCN(C(=O)c3cc4c(=O)n(C)c5ccccc5c4n3C)CC2)cc1`, the growth inhibition in assay [1] is -6.79%; in assay [2], -16.3%. In assay [3], the viability increase was -3.01%. Further, the viability in assay [4] is 96.5%; in assay [5], 88.5%. Further, the inhibition in assay [6] was 1.98%. Besides, in assay [7], the RAM network inhibition is 2.91%.
As for `CN(C)c1oc(-c2ccccc2Cl)nc1S(=O)(=O)c1ccccc1`, the growth inhibition in assay [1] was -17.1%; in assay [2], 0.09%. Besides, the viability increase in assay [3] is -0.11%. In addition, the viability in assay [4] was 95.5%; in assay [5], 93.2%. Further, in assay [6], the inhibition was 1.2%. Further, in assay [7], the RAM network inhibition is 17% (active).
As to `CS(=O)(=O)N(Cc1ccc(C(=O)NCc2ccco2)cc1)c1ccccc1`, the results for the growth inhibition in assay [1] and in assay [2] were -6.5% and -0.32%, respectively. The viability increase in assay [3] was -3.9%. Further, the figures for the viability in assay [4] and in assay [5] were 94% and 100%, respectively. In addition, the inhibition in assay [6] was -0.1%. The RAM network inhibition in assay [7] was 4.76%.
Consider `O=C(NCC1CCCO1)c1ccc2c(c1)C(=O)N(C1CCCCC1)C2=O` (stereo not drawn), for which the growth inhibition in assay [1] was -10.7%; in assay [2] it was -6.06%. Further, the viability increase in assay [3] was 1.19%. Moreover, the viability in assay [4] is 100%; in assay [5], 91.5%. Moreover, the inhibition in assay [6] was 3.77%. For the same molecule, the RAM network inhibition in assay [7] is 3.57%.
Turning to `CCC(C(=O)N1CC2(C)CC1CC(C)(C)C2)N1C(=O)c2ccccc2C1=O` (stereo not drawn), the growth inhibition is -2.71% in assay [1] and -3.99% in assay [2]. The viability increase in assay [3] was -3.05%. Moreover, the viability in assay [4] is 91.5%; in assay [5], 96.8%. Moreover, the inhibition in assay [6] is 1.57%. For the same molecule, in assay [7], the RAM network inhibition is 6%.
Turning to `COc1ccc(-n2nnc3c(=O)n(CC(=O)N4CCCc5ccccc54)cnc32)cc1`, the figures for the growth inhibition in assay [1] and in assay [2] were -1.22% and -1.47%, respectively. Further, the viability increase in assay [3] was -0.27%. The viability in assay [4] is 95.2%; in assay [5] it was 91.2%. The inhibition in assay [6] was 2.3%. Moreover, in assay [7], the RAM network inhibition was 1.61%.
For `CC(=O)Nc1ccccc1NC(=O)C(F)(F)F`, the growth inhibition in assay [1] is -14.2%; in assay [2] it was -5%. Moreover, the viability increase in assay [3] was -1.16%. Further, the viability in assay [4] was 101%; in assay [5], 108%. Also, in assay [6], the inhibition is 1.51%. Moreover, in assay [7], the RAM network inhibition is 0.88%.
Regarding `Cn1c(=O)oc2cc(S(=O)(=O)N3CCCc4ccccc43)ccc21`, the growth inhibition in assay [1] was -5.55%; in assay [2] it was -1.98%. The viability increase in assay [3] was -5.94%. Also, the viability is 18.1% (active) in assay [4] and 23.5% (active) in assay [5]. The inhibition in assay [6] is 1.96%. Also, the RAM network inhibition in assay [7] was 3.9%.
Regarding `O=C(c1cnc2n(c1=O)CCS2)N1CCN(C(c2ccccc2)c2ccc(Cl)cc2)CC1` (stereo not drawn), the values for the growth inhibition in assay [1] and in assay [2] were -9.19% and -3.16%, respectively. The viability increase in assay [3] was -5.31%. Besides, the viability was 79.1% in assay [4] and 63.7% in assay [5]. In assay [6], the inhibition was 1.31%. The RAM network inhibition in assay [7] is 2.72%.
For the molecule `Cc1cc(C)n(S(=O)(=O)c2cccc(Cl)c2Cl)n1`, the figures for the growth inhibition in assay [1] and in assay [2] were -2.69% and -0.205%, respectively. In addition, the viability increase in assay [3] is -1.97%. For the same molecule, the viability was 96.8% in assay [4] and 93.6% in assay [5]. In assay [6], the inhibition was 0.73%. The RAM network inhibition in assay [7] is 2.28%.
Regarding `CCOC(=O)Cn1c(=O)oc2cc(S(=O)(=O)Nc3ccc(F)cc3)ccc21`, the results for the growth inhibition in assay [1] and in assay [2] were -7.54% and -3.97%, respectively. Moreover, the viability increase in assay [3] is 0.5%. The viability in assay [4] is 96.7%; in assay [5], 106%. Further, the inhibition in assay [6] is 1.07%. Besides, the RAM network inhibition in assay [7] was 7.5%.
Regarding `COCCCNC(=O)CS(=O)Cc1nc(-c2ccccc2C)oc1C` (stereo not drawn), the growth inhibition was -4.76% in assay [1] and 18% in assay [2]. The viability increase in assay [3] was -1.44%. Further, the results for the viability in assay [4] and in assay [5] were 97.9% and 102%, respectively. In assay [6], the inhibition is 0.445%. In assay [7], the RAM network inhibition was 6.27%.
In the case of `CCn1c(=NC(=O)c2ccc(N3C(=O)CCC3=O)cc2)sc2c(OC)ccc(OC)c21`, the results for the growth inhibition in assay [1] and in assay [2] were -5.79% and -11.5%, respectively. Moreover, the viability increase in assay [3] was -0.73%. The viability in assay [4] was 97.9%; in assay [5], 92.7%. The inhibition in assay [6] is 1.86%. Also, in assay [7], the RAM network inhibition was 8.5%.
As to `CCOc1ccc(Nc2cc(C)nc3nc(C)nn23)cc1`, the growth inhibition in assay [1] is -10.9%; in assay [2], 5.96%. Also, the viability increase in assay [3] was -3.11%. Further, the viability in assay [4] is 110%; in assay [5] it was 93.9%. Also, in assay [6], the inhibition is 0.67%. Besides, the RAM network inhibition in assay [7] is 2.62%.
